The source of these data is ChEMBL document CHEMBL3232894, “Discovery of AMG 925, a FLT3 and CDK4 dual kinase inhibitor with preferential affinity for the activated state of FLT3” (J Med Chem, 2014).

Series [1] concerns the target Cyclin-dependent kinase 1/cyclin B1 (Homo sapiens, UniProt P06493). Kind of series: Inhibition of CDK1/cyclin B (unknown origin) using histone H1 as substrate after 60 mins by scintillation counting analysis in presence of [r-33P]ATP. The class given is protein-complex assay.
Series [2] has as its system MOLM-13. Kind of series: Antiproliferative activity against human MOLM13 cells harboring FLT3 ITD mutant assessed as incorporation of [3H]thymidine into DNA after 72 hrs by beta-plate counting analysis. The class given is functional, cell-based.
Series [3] in a line: Oral bioavailability in rat. The settings on record: in vivo. The class given is ADME, organism-based. The procedure, abridged:
(§1)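 Intravenous and oral (gavage, solution) PK in rat, dog and cynomolgus monkey. The rat vehicle for both routes was water/acetate/tween at pH 4, 96/3/1 (v/v/v). Dog and monkey iv doses used 40% PG aqueous solution at pH 2, and their oral doses used 20% captisol aqueous solution.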

In series [4] the target is Receptor-type tyrosine-protein kinase FLT3 (Homo sapiens, UniProt P36888, D835Y). Description: Binding affinity to FLT3 D835Y mutant (unknown origin).
Series [5] concerns the target Receptor-type tyrosine-protein kinase FLT3 (Homo sapiens, UniProt P36888, K663Q). Kind of series: Binding affinity to FLT3 K663Q mutant (unknown origin).
For another series, the system named is U-937. Description: Antiproliferative activity against human U937 cells assessed as incorporation of [3H]thymidine into DNA after 72 hrs by beta-plate counting analysis.
Series [6] relates to MOLM-13. Description: Induction of apoptosis in sorafenib-resistant human MOLM13 cells harboring FLT3 ITD+D835Y mutant at 1 uM after 48 hrs by Annexin V/Sytox Green staining based flow cytometry. The class given is functional. The procedure, abridged:
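MOLM13, sorafenib-resistant MOLM13 and U937 cells were each exposed to compound at 1 μM for 48 h. Cells were then stained with Annexin V/Sytox Green and analysed by flow cytometry. Readout is apoptotic cells as a percentage of all cells analysed.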

Series [7] can be described thus: Elimination half-life in iv dosed dog. The class given is ADME, organism-based, Canis lupus familiaris. Particulars: in vivo, read-out: beta t1/2 (converted). The procedure, abridged:
as §1

A short description of series [8]: Volume of distribution at steady state in iv dosed cynomolgus monkey. The class given is ADME, organism-based, Macaca fascicularis. The settings on record: in vivo, read-out: Vdss. An outline of the steps: as §1
Series [9] relates to MOLM-13. Kind of series: Antitumor activity against human MOLM13 cells xenografted in po dosed CrTac:NCR-Foxn1nu (NCR) nude mouse assessed as tumor growth inhibition administered qd for 8 days. The class given is functional. The procedure, abridged: (§2)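 Oral dosing once daily, day 5 to day 13, in NCR nude mice bearing established subcutaneous human MOLM13 AML xenografts, at 25, 50, 75 and 150 mg/kg against a vehicle group. Tumor growth inhibition read on day 14. AUC comes from terminal PK on plasma collected after the final dose.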
On the technique in general: In xenograft studies the graft and the host belong to different species.

Series [10] is described as follows: AUC in po dosed CrTac:NCR-Foxn1nu (NCR) nude mouse xenografted with human MOLM13 cells administered qd for 8 days. The class given is ADME, organism-based, MOLM-13. The settings on record: in vivo. An outline of the steps:
as §2

In the next series the test system is Mus musculus. Description: Toxicity in CrTac:NCR-Foxn1nu (NCR) nude mouse xenografted with human MOLM13 cells assessed as body weight loss at 25 to 150 mg/kg, po administered qd for 8 days. The class given is organism-based, MOLM-13. The arrangement: dose 25-150 mg/kg, route oral. Particulars: in vivo, 192 h. An outline of the steps:
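Body weight tracked throughout the 8-day once-daily oral study in NCR nude mice carrying MOLM13 xenografts. Doses were 25, 50, 75 and 150 mg/kg, with a vehicle control.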

The test system of another series is Tumour. Description: Decrease in STAT5 phosphorylation at Tyr694 in tumor of CrTac:NCR-Foxn1nu (NCR) nude mouse xenografted with human MOLM13 cells at 50 to 150 mg/kg, po after 3 to 24 hrs. The class given is functional, organism-based. The settings on record: Neoplasm, MOLM-13. An outline of the steps:
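MOLM13 tumor-bearing mice received a single oral dose of 50, 75 or 150 mg/kg. Tumors were harvested at 3, 6 and 24 h, and lysates were assayed for pSTAT5 and pRb. Unbound plasma levels were measured at the same time points. Results are mean ± SEM, n = 3 per group and n = 6 for vehicle.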

The target of series [11] is Cyclin-dependent kinase 4 (Homo sapiens, UniProt P11802). Kind of series: Inhibition of CDK4 in human COLO205 cells assessed as inhibition of Rb phosphorylation at Ser780 after 24 hrs.

Each structure is given as a SMILES string. The source made the active and inactive calls. No cut-off for these calls is given here.

Sequence of Cyclin-dependent kinase 1/cyclin B1 (P06493 whole entry): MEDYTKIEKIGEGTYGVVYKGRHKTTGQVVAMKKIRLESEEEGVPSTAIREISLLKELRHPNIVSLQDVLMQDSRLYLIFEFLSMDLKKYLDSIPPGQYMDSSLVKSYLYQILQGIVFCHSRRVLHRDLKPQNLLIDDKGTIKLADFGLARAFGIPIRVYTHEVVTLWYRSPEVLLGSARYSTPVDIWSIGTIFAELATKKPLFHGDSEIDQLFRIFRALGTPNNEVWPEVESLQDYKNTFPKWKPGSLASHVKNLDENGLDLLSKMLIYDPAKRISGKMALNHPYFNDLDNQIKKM
Sequence of Cyclin-dependent kinase 1/cyclin B1 (P14635 whole entry, further chain): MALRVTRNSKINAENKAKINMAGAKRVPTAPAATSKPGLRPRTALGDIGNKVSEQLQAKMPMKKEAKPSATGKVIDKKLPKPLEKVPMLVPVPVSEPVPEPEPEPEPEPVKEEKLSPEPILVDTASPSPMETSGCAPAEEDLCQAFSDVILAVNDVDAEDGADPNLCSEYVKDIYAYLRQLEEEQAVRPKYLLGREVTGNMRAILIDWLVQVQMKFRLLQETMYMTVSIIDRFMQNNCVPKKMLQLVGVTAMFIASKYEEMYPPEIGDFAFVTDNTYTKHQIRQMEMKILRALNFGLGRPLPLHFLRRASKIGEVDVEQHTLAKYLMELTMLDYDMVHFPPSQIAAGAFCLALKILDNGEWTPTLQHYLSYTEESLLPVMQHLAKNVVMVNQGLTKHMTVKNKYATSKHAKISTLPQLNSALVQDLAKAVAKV
Sequence of Cyclin-dependent kinase 4 (P11802 whole entry): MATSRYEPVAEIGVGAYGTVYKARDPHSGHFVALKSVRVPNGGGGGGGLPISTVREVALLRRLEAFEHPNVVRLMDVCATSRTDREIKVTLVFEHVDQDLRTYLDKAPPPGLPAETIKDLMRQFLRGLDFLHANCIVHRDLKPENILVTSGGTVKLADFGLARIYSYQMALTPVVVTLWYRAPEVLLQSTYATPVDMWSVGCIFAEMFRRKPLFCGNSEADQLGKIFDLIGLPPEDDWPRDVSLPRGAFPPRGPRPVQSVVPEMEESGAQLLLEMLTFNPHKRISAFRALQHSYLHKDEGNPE

Broadly, the IC50 is the concentration that inhibits the measured activity by half. As a reminder, the bioavailability is dose-corrected exposure relative to a reference, in per cent. What is called Kd is the constant that tells how readily two partners part at equilibrium. What is called ED50 is the dose that gives a 50% effect, or the effect in half of the subjects. The AUC is concentration integrated over time. In the case of `C[C@H]1CC[C@H](n2c3cnccc3c3cnc(Nc4ccc5c(n4)CCN(C(=O)CO)C5)nc32)CC1`, the IC50 in series [1] amounted to 2220 nM; in the series with MOLM-13 [2] it was 19 nM; in the series on U-937 it was 52 nM; in series [11] it was 23 nM. In addition, the bioavailability in series [3] was found to be 75%. The Kd in [4] was 1 nM; in series [5], 4 nM. In addition, the values for the Activity in the series with MOLM-13 [6] and in the series on Mus musculus were 70.86% and 10%, respectively. The half-life in [7] was 4.1 h. Besides, in [8], the Vd was 3.2 L/kg. In addition, the TGI entry in the series on MOLM-13 [9] is “Dose-dependent effect”. Also, in the series with MOLM-13 [9] (MOLM-13, po, 192 h), the ED50 was 22 mg/kg. This molecule gave an AUC at 192 h in series [10] of 28 µM·h. Moreover, the inhibition result in the series on Tumour is “Active”.
